GSIS activator: primary screen for activators of insulin secretion dependent on glucose, INS-1E cells, GLuc reporter luminescence. 370,000 compounds, 0.61% hits. INS-1E GLuc reporter insulin secretion, 2-3 h. activation, % at 16.6 µM;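 active = lowest replicate activation of at least 40%, so every replicate reaches that level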
ERAP1 inh: ERAP1 (human) enzyme inhibition; Q9NZ08; recombinant ERAP1, Leu-AMC fluorescence, 60 min; inhibition, % at 10.7 µM; 340,000 compounds, 0.15% hits; AID 652197;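 active = mean replicate inhibition of at least 30%, or all replicates individually reaching that 30% level; inactive = mean below 30% and not every replicate reaching it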
E-selectin induc: induces E-selectin expression in human endothelial cells; P16581; HUVEC E-selectin immunofluorescence imaging; normalized: neutral wells 0, TNF-alpha wells 100; activation, % at 7.58 µM; 260,000 compounds, 0.37% hits; AID 686992;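 active = mean E-selectin-positive cell signal at least 10% of the positive control, reached in at least 60% of replicates, without over 20% cell loss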
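Test system – human umbilical vein endothelial cells (HUVEC), E-selectin induction · Input – 3,000 HUVEC seeded per well · Buffer or medium – EGM-2, gelatin · Compound dosing – single-point compound dose · Detection – immunofluorescence imaging · Measure – percent E-selectin-positive cells · Controls – TNF-alpha high, DMSO low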
F508del corr: CFTR F508del correction in bronchial cells | activity (quench increase), % at 7.58 µM | CFBE cells, YFP halide quenching; stimulated with forskolin plus potentiator P3; % fluorescence drop versus neutral controls | 350,000 compounds, 0.36% hits;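 active = mean added fluorescence quench of at least 8% versus neutral control, with both replicates also reaching 8%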;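 also: cells transiently co-express mutant CFTR-F508del with the halide-sensitive YFP; corrector assay measuring rescue of mutant channel to the surface after 24 h compound exposure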
DENV2 CPE: DENV2-induced cell death inhibition; DENV2-infected cells, cytopathic effect rescue, plate reader; CPE inhibition, % at 9.99 µM; 350,000 compounds, 1.7% hits; AID 651640; in the data active = CPE inhibition above about 20%, passing the limit was not always enough; tested in BHK-21 cells
miR-122 sensor: inhibitors of miR-122 in Huh7 cells. 340,000 compounds, 0.3% hits. activation (reporter increase), % at 12.5 µM. Huh7 miR-122 Renilla luciferase sensor, 48 h; neutral wells = 0, positive control = 100;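 active = mean replicate activation score at least 90 and every replicate individually at or above 90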;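 also: higher luciferase means less miR-122 activity so hits act as miR-122 inhibitors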
Numbers stand for hits. Rows were chosen to be rich in hits. Some 2.6% of all compounds tested hit in one or more screens of this group.

What do the screens show for `C[C@@H]1CCCCO[C@@H](CN(C)Cc2ccccc2)[C@H](C)CN([C@@H](C)CO)C(=O)c2cc(NC(=O)NC3CCCCC3)ccc2O1`?
GSIS activator: inactive; ERAP1 inh: inactive; E-selectin induc: inactive; F508del corr: inactive; DENV2 CPE: 23.9; miR-122 sensor: inactive

What do the screens show for `CO[C@@H]1CN(C)C(=O)c2ccc(NC(=O)NC(C)C)cc2OC[C@@H](C)N(CC2CC2)C[C@H]1C`?
GSIS activator: inactive; ERAP1 inh: inactive; E-selectin induc: inactive; F508del corr: inactive; DENV2 CPE: inactive; miR-122 sensor: inactive

What do the screens show for `c1ccc(CNc2nnnn2-c2ccccc2)cc1`?
E-selectin induc: inactive; miR-122 sensor: 128

What do the screens show for `C[C@@H]1CN([C@@H](C)CO)C(=O)c2c(c3ccccc3n2C)-c2ccccc2CO[C@H]1CN(C)Cc1cccc2c1OCCCO2`?
GSIS activator: inactive; ERAP1 inh: inactive; E-selectin induc: inactive; F508del corr: inactive; DENV2 CPE: 21

Results for COc1cc(C(=O)OCCN2CCCCC2)ccc1O ?
miR-122 sensor: inactive

Results for CCCN(C)C[C@@H]1Oc2ncc(-c3cccc(C#N)c3)cc2C(=O)N([C@H](C)CO)C[C@H]1C ?
GSIS activator: inactive; ERAP1 inh: inactive; E-selectin induc: inactive; F508del corr: inactive; DENV2 CPE: inactive; miR-122 sensor: inactive

How did COc1ccc(S(=O)(=O)Nc2ccc3c(c2)CC(=O)N([C@@H](C)CO)C[C@@H](C)[C@@H](CN(C)S(=O)(=O)c2ccc(Cl)cc2)O3)cc1 do in these assays?
GSIS activator: inactive; ERAP1 inh: inactive; E-selectin induc: inactive; F508del corr: inactive; DENV2 CPE: inactive; miR-122 sensor: inactive

What do the screens show for `O=C(C[C@H]1CC[C@H]2[C@@H](COC[C@H](O)CN2C(=O)Nc2ccc(F)cc2)O1)NC1Cc2ccccc2C1`?
GSIS activator: inactive; ERAP1 inh: inactive; E-selectin induc: inactive; F508del corr: inactive; DENV2 CPE: 43; miR-122 sensor: inactive

What do the screens show for `O=S(=O)(c1ccccc1)N1[C@@H]2CNC[C@H]1C2c1ccc(-c2ccccc2)cc1` (stereo partly specified)?
GSIS activator: inactive; ERAP1 inh: inactive; E-selectin induc: inactive; F508del corr: inactive; DENV2 CPE: 68

What do the screens show for `O=C(Nc1nc(-c2ccc(-c3ccccc3)cc2)cs1)C1=COCCO1`?
GSIS activator: 84

Results for C[C@@H]1CCCCO[C@H](CN(C)S(=O)(=O)c2cccs2)[C@@H](C)CN([C@H](C)CO)C(=O)c2cc(NS(=O)(=O)c3cccs3)ccc2O1 ?
GSIS activator: inactive; ERAP1 inh: inactive; E-selectin induc: inactive; F508del corr: inactive; DENV2 CPE: 59.4; miR-122 sensor: inactive

How did S=c1[nH]nc(NCCCN2CCOCC2)s1 do in these assays?
GSIS activator: inactive; ERAP1 inh: 86.5; E-selectin induc: inactive; F508del corr: inactive; DENV2 CPE: inactive

Results for C[n+]1ccccc1/C=C/c1ccc(F)c(F)c1 ?
GSIS activator: inactive; ERAP1 inh: inactive; F508del corr: inactive; DENV2 CPE: inactive

What do the screens show for `O=C(C[C@H]1CC[C@H](NC(=O)CN2CCOCC2)[C@H](CO)O1)NCc1cccc(F)c1`?
GSIS activator: inactive; ERAP1 inh: inactive; E-selectin induc: inactive; F508del corr: inactive; DENV2 CPE: inactive

Results for COc1ccc(CCN2C(=O)CC(Cc3ccccc3)C2=O)cc1OC (stereo unspecified) ?
GSIS activator: 70; ERAP1 inh: inactive; F508del corr: inactive; DENV2 CPE: inactive
